Test results from ChEMBL document CHEMBL1147863, “Synthesis, antimicrobial activities and cytogenetic studies of newer diazepino quinoline derivatives via Vilsmeier-Haack reaction” (2007).
Active and inactive are the calls of the source. The calls are words filed in the database; no cut-off is given here.

Key:
[1] = tested on: Escherichia coli; experiment: Antibacterial activity against Escherichia coli at 0.125% (w/v) concentration after 24 hrs by disc diffusion method; assay type: functional
In short: (§1)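 Disc diffusion on nutrient agar (pH 7.5 ± 0.2) swabbed with bacterial culture; compounds dissolved in chloroform at 0.125%, 0.25% or 0.5% w/v, soaked onto 5 mm filter paper discs placed on seeded plates. Incubated 35 ± 2 °C, 24 h; inhibition zone diameter (mm) measured, minus zone from solvent-only plate.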

[2] = Induction of chromosomal aberration in human peripheral blood leukocytes assessed as number of chromatid breaks at 20 ug/mL after 24 hrs; assay type: functional, Leukocyte
In short: (§2)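 Leukocytes from venous blood of three healthy non-smoking male donors, cultured at 37 °C for 72 h in McCoy's 5a with AB serum and PHA. Compound in 1% acetone was added at 0, 24 or 48 h after culture initiation (72, 48 or 24 h exposure), with water and acetone controls and triplicate cultures. Colchicine was added before harvest, then KCl hypotonic, fixation and Giemsa staining. Gaps and breaks were counted in 350 metaphases per treatment.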

[3] = tested on: Aspergillus flavus; experiment: Antifungal activity against Aspergillus flavus at 2% (w/v) concentration by disc diffusion method; assay type: functional
In short: (§3)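 Potato dextrose agar plates were seeded with a spore suspension (10⁶ spores/mL). Compounds in acetone at a final 0.5%, 1% or 2% w/v were loaded onto 5 mm filter-paper discs. Plates were incubated at 28 ± 2 °C for four days. Zone diameter was measured after subtracting the acetone-only plate zone, with carbendazim as standard.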

[4] = tested on: Fusarium oxysporum; experiment: Antifungal activity against Fusarium oxysporum at 2% (w/v) concentration by disc diffusion method; assay type: functional; in short: as §3
[5] = tested on: Aeromonas hydrophila; experiment: Antibacterial activity against Aeromonas hydrophila at 0.5% (w/v) concentration after 24 hrs by disc diffusion method; assay type: functional; in short: as §1
[6] = tested on: Escherichia coli; experiment: Antibacterial activity against Escherichia coli at 0.25% (w/v) concentration after 24 hrs by disc diffusion method; assay type: functional; in short: as §1
[7] = tested on: Alternaria macrospora; experiment: Antifungal activity against Alternaria macrospora at 0.5% (w/v) concentration by disc diffusion method; assay type: functional; in short: as §3
[8] = Induction of chromosomal aberration in human peripheral blood leukocytes assessed as number of chromatid gaps at 20 ug/mL after 24 hrs; assay type: functional, Leukocyte; in short: as §2
[9] = tested on: Alternaria macrospora; experiment: Antifungal activity against Alternaria macrospora at 2% (w/v) concentration by disc diffusion method; assay type: functional; in short: as §3
[10] = tested on: Fusarium oxysporum; experiment: Antifungal activity against Fusarium oxysporum at 0.5% (w/v) concentration by disc diffusion method; assay type: functional; in short: as §3
[11] = tested on: Escherichia coli; experiment: Antibacterial activity against Escherichia coli at 0.5% (w/v) concentration by after 24 hrs by disc diffusion method; assay type: functional; in short: as §1
[12] = tested on: Talaromyces funiculosus; experiment: Antifungal activity against Penicillium funiculosum at 1% (w/v) concentration by disc diffusion method; assay type: functional; in short: as §3
[13] = tested on: Talaromyces funiculosus; experiment: Antifungal activity against Penicillium funiculosum at 0.5% (w/v) concentration by disc diffusion method; assay type: functional; in short: as §3
[14] = tested on: Salmonella typhi; experiment: Antibacterial activity against Salmonella typhi at 0.5% (w/v) concentration after 24 hrs by disc diffusion method; assay type: functional, Salmonella enterica subsp. enterica serovar Typhi
In short: (§4)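 Disc diffusion on nutrient agar (pH 7.5 ± 0.2) swabbed with bacteria. Compounds were dissolved in chloroform at a final 0.125%, 0.25% or 0.5% w/v and loaded onto 5 mm filter-paper discs. Plates were incubated at 35 ± 2 °C for 24 h. The inhibition-zone diameter (mm) was reported after subtracting the zone of the solvent-only plate.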

[15] = tested on: Salmonella typhi; experiment: Antibacterial activity against Salmonella typhi at 0.125% (w/v) concentration after 24 hrs by disc diffusion method; assay type: functional, Salmonella enterica subsp. enterica serovar Typhi; in short: as §4
[16] = tested on: Aeromonas hydrophila; experiment: Antibacterial activity against Aeromonas hydrophila at 0.25% (w/v) concentration after 24 hrs by disc diffusion method; assay type: functional; in short: as §1
[17] = tested on: Salmonella typhi; experiment: Antibacterial activity against Salmonella typhi at 0.25% (w/v) concentration after 24 hrs by disc diffusion method; assay type: functional, Salmonella enterica subsp. enterica serovar Typhi; in short: as §4
[18] = tested on: Aspergillus flavus; experiment: Antifungal activity against Aspergillus flavus at 0.5% (w/v) concentration by disc diffusion method; assay type: functional; in short: as §3
[19] = tested on: Aeromonas hydrophila; experiment: Antibacterial activity against Aeromonas hydrophila at 0.125% (w/v) concentration after 24 hrs by disc diffusion method; assay type: functional; in short: as §1
[20] = tested on: Talaromyces funiculosus; experiment: Antifungal activity against Penicillium funiculosum at 2% (w/v) concentration by disc diffusion method; assay type: functional; in short: as §3
[21] = tested on: Aspergillus flavus; experiment: Antifungal activity against Aspergillus flavus at 1% (w/v) concentration by disc diffusion method; assay type: functional; in short: as §3
[22] = tested on: Alternaria macrospora; experiment: Antifungal activity against Alternaria macrospora at 1% (w/v) concentration by disc diffusion method; assay type: functional; in short: as §3
[23] = tested on: Fusarium oxysporum; experiment: Antifungal activity against Fusarium oxysporum at 1% (w/v) concentration by disc diffusion method; assay type: functional; in short: as §3
[24] = Induction of chromosomal aberration in human peripheral blood leukocytes assessed as number of chromatid gaps at 20 ug/mL after 48 hrs; assay type: functional, Leukocyte; in short: as §2
[25] = Induction of chromosomal aberration in human peripheral blood leukocytes assessed as number of chromatid breaks at 20 ug/mL after 48 hrs; assay type: functional, Leukocyte; in short: as §2

Compound	Activity [2]	inhibition zone (IZ) [3]	inhibition zone (IZ) [4]	inhibition zone (IZ) [5]	inhibition zone (IZ) [6]	inhibition zone (IZ) [7]	Activity [8]	inhibition zone (IZ) [9]	inhibition zone (IZ) [10]	inhibition zone (IZ) [11]	inhibition zone (IZ) [12]	inhibition zone (IZ) [14]	inhibition zone (IZ) [15]	inhibition zone (IZ) [16]	inhibition zone (IZ) [17]	inhibition zone (IZ) [18]	inhibition zone (IZ) [19]	inhibition zone (IZ) [20]	inhibition zone (IZ) [21]	inhibition zone (IZ) [22]	further results
Cc1cccc2c(Cl)c3c(nc12)C=CNN=C3	0.3%	8 mm	10 mm	11 mm	2 mm	3 mm	0.6%	10 mm	2 mm	6 mm	3 mm	12 mm	5 mm	7 mm	7 mm	2 mm	4 mm	10 mm	4 mm	6 mm	Activity [1]: inactive; Activity [13]: inactive; inhibition zone (IZ) [23]: 6 mm
Cc1ccc(C)c2c(Cl)c3c(nc12)C=CNN=C3	0.9%	16 mm	15 mm	11 mm	5 mm	7 mm	2%	17 mm	4 mm	9 mm	10 mm	14 mm	5 mm	8 mm	9 mm	4 mm	4 mm	17 mm	9 mm	11 mm	inhibition zone (IZ) [1]: 2 mm; Activity [24]: 0.9%; inhibition zone (IZ) [13]: 5 mm; Activity [25]: 0.3%; inhibition zone (IZ) [23]: 11 mm
